Measured values from ChEMBL document CHEMBL4028864 (J Med Chem, 2017).

Assays:
[1] = Half life in rat liver microsome preincubated for 5 mins followed by NADPH addition by LC-MS/MS analysis; format: ADME; conditions: liver microsomes
[2] = Cytotoxicity against human AC10 cells assessed as cell viability at 100 uM after 24 hrs by CellTiter-Glo assay relative to control; format: cell-based; conditions: read-out: Activity
Procedure, shortened: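 AC10 human cardiomyocytes seeded at 5000 cells/well the day before treatment. Cells were exposed for 24 h at 37 °C to a range of 0.315–100 μM final (0.5% DMSO). Viability was read by CellTiter-Glo luminescence.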

[3] = Thermodynamic aqueous solubility of the compound at pH 7.4 after 24 hrs by UV absorbance based assay; format: physicochemical; conditions: read-out: Therm_solubility
Procedure, shortened: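 A 20 mM DMSO stock was diluted 1:100 into pH 7.4 PBS, then shaken at 250 rpm for 3 or 24 h at 22.5 ± 2.5 °C. The mixture was filtered and the filtrate diluted with acetonitrile/universal buffer. Absorbance was read at 310 nm against a 6.25–200 μM calibration curve, in triplicate.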

Histone deacetylase 8 = Histone deacetylase 8 (Homo sapiens, UniProt Q9BY41); test: Inhibition of C-terminal His tagged human recombinant HDAC8 (1 to 377 residues) expressed in Baculovirus infected insect cells in presence of ATP
Sequence of Histone deacetylase 8 (Q9BY41 whole entry, the tested form may be a part): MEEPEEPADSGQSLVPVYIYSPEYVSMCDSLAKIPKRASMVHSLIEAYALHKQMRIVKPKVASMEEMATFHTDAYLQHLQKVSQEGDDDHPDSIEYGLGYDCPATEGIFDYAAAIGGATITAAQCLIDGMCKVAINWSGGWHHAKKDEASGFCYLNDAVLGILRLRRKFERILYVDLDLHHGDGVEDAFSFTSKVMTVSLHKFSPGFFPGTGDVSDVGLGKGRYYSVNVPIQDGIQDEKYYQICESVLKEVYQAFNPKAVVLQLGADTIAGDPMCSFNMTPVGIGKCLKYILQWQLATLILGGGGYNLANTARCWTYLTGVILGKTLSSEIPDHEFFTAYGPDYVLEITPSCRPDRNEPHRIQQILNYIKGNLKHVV
Procedure, shortened: (§1)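 HDAC enzyme inhibition was run by a contract laboratory.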

TAMH = test: cells; format: ADME, cell-based; conditions: Mus musculus, 24 h
[4] = molecular target: T1, Tyrosine-protein kinase JAK2 (Homo sapiens, UniProt O60674); test: Binding affinity to N-terminal His tagged human recombinant JAK2 (1014 to 1132 residues) expressed in Escherichia coli after 60 to 90 mins by LC/MS analysis; conditions: read-out: Kd(app)
T1 sequence (O60674 whole entry, the tested form may be a part): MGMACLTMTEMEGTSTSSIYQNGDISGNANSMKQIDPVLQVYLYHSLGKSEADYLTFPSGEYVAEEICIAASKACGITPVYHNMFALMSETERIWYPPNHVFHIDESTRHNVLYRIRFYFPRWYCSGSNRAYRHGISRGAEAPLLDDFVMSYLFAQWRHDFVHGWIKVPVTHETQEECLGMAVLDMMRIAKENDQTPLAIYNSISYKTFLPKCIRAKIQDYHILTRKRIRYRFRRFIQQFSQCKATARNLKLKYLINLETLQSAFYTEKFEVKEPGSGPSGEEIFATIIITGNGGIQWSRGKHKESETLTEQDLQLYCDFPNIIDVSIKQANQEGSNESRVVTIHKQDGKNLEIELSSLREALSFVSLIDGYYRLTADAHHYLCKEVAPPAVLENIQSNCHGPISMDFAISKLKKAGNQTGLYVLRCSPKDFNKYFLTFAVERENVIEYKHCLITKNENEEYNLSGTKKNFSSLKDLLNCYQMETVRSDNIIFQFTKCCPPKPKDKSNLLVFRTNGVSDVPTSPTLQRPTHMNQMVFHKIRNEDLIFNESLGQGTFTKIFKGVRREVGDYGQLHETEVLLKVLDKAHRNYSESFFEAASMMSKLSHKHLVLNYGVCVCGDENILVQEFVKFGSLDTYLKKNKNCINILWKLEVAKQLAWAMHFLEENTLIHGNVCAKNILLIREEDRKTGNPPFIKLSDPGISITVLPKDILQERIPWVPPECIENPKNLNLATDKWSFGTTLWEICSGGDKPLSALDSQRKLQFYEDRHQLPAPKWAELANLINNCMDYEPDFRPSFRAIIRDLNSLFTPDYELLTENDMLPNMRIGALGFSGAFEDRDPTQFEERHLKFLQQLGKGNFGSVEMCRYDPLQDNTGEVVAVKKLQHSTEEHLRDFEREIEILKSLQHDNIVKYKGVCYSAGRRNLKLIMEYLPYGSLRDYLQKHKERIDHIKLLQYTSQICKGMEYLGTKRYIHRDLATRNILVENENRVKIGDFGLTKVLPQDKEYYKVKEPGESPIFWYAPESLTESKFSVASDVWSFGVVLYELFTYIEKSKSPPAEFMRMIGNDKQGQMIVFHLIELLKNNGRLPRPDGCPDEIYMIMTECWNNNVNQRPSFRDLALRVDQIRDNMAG

[5] = molecular target: Receptor-type tyrosine-protein kinase FLT3 (Homo sapiens) (UniProt P36888); test: Inhibition of human FLT3 using EAIYAAPFAKKK as substrate at 1 uM in presence of [gamma-33P]-ATP relative to control
Sequence of Receptor-type tyrosine-protein kinase FLT3 (Homo sapiens) (P36888 whole entry): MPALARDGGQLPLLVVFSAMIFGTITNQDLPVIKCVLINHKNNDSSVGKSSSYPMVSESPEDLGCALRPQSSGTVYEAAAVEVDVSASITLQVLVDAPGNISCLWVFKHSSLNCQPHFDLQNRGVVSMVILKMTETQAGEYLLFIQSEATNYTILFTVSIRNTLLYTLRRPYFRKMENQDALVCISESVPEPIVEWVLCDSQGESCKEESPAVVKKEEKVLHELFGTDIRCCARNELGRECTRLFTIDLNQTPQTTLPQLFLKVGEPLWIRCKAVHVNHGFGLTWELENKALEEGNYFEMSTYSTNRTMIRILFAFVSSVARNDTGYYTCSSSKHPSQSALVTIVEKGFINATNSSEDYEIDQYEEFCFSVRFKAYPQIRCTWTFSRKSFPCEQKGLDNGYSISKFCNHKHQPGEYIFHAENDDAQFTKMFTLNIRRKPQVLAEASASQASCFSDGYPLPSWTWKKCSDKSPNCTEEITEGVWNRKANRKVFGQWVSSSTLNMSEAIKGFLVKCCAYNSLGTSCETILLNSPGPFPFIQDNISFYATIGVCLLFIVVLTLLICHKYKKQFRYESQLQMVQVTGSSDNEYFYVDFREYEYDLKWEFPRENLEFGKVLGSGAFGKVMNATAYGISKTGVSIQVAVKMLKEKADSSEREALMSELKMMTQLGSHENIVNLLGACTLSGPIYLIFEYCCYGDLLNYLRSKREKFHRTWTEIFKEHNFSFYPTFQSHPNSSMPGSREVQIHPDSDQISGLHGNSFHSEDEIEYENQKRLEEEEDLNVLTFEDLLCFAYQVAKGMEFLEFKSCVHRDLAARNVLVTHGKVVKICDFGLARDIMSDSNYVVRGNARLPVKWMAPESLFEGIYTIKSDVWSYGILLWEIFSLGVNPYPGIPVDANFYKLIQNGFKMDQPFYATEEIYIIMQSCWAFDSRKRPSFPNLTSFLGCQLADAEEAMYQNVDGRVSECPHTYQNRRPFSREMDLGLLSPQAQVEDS
Procedure, shortened: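 Kinase inhibition was tested by radiometric "Hotspot" profiling at a contract laboratory with 10 μM ATP.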

[6] = molecular target: T1, Tyrosine-protein kinase JAK2; test: Inhibition of wild type human JAK2 (A829 to G1132 residues) expressed in mammalian cells assessed as residual activity at 1 uM by KINOMEscan assay relative to control; format: cell-based
[7] = molecular target: NUAK family SNF1-like kinase 2 (Homo sapiens) (UniProt Q9H093); test: Inhibition of wild type human SNARK (P22 to A333 residues) expressed in mammalian cells assessed as residual activity at 1 uM by KINOMEscan assay relative to control; format: cell-based
[8] = molecular target: SRSF protein kinase 3 (Homo sapiens) (UniProt Q9UPE1); test: Inhibition of wild type human SRPK3 (P41 to P567 residues) expressed in bacterial cells assessed as residual activity at 1 uM by KINOMEscan assay relative to control; format: cell-based
Sequence of SRSF protein kinase 3 (Homo sapiens) (Q9UPE1 whole entry, the tested form may be a part): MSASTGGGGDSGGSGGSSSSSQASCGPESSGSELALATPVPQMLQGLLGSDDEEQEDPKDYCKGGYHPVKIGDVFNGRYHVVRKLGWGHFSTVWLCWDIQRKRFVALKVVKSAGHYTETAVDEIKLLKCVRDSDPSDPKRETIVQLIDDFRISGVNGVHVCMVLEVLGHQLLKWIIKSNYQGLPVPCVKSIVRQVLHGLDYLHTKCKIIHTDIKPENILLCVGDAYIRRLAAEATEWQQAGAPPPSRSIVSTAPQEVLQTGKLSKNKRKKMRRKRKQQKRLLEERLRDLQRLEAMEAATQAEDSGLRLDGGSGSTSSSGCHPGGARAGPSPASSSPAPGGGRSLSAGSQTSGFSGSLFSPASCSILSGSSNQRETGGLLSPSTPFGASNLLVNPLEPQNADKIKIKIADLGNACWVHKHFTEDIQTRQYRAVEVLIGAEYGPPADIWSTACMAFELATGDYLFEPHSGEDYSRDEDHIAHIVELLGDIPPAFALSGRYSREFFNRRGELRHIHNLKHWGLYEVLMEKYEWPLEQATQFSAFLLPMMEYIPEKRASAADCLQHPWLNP

[9] = molecular target: Rho-associated protein kinase 2 (Homo sapiens) (UniProt O75116); test: Inhibition of wild type human ROCK2 (M1 to T431 residues) expressed in mammalian cells assessed as residual activity at 1 uM by KINOMEscan assay relative to control; format: cell-based
Histone deacetylase 2 = Histone deacetylase 2 (Homo sapiens, UniProt Q92769); test: Inhibition of C-terminal GST tagged human recombinant HDAC2 (1 to 488 residues) expressed in Baculovirus infected insect cells in presence of ATP; procedure, shortened: as §1
Sequence of Histone deacetylase 2 (Q92769 whole entry, the tested form may be a part): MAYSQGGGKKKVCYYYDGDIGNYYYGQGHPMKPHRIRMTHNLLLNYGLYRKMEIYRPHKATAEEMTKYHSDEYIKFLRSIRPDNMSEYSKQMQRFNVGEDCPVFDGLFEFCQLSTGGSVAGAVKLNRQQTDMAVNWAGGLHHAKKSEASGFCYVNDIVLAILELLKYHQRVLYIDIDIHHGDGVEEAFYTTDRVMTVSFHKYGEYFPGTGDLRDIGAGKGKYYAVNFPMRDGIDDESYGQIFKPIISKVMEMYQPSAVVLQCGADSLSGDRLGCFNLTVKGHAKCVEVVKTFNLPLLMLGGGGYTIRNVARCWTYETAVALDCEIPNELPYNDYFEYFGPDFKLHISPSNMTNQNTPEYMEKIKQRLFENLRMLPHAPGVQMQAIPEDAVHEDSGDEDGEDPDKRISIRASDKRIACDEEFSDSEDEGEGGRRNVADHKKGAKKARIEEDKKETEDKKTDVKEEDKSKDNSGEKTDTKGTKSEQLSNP

Histone deacetylase 5 = Histone deacetylase 5 (Homo sapiens, UniProt Q9UQL6); test: Inhibition of C-terminal His tagged human recombinant HDAC5 (657 to 1123 residues) expressed in Baculovirus infected insect cells in presence of ATP; procedure, shortened: as §1
Sequence of Histone deacetylase 5 (Q9UQL6 whole entry, the tested form may be a part): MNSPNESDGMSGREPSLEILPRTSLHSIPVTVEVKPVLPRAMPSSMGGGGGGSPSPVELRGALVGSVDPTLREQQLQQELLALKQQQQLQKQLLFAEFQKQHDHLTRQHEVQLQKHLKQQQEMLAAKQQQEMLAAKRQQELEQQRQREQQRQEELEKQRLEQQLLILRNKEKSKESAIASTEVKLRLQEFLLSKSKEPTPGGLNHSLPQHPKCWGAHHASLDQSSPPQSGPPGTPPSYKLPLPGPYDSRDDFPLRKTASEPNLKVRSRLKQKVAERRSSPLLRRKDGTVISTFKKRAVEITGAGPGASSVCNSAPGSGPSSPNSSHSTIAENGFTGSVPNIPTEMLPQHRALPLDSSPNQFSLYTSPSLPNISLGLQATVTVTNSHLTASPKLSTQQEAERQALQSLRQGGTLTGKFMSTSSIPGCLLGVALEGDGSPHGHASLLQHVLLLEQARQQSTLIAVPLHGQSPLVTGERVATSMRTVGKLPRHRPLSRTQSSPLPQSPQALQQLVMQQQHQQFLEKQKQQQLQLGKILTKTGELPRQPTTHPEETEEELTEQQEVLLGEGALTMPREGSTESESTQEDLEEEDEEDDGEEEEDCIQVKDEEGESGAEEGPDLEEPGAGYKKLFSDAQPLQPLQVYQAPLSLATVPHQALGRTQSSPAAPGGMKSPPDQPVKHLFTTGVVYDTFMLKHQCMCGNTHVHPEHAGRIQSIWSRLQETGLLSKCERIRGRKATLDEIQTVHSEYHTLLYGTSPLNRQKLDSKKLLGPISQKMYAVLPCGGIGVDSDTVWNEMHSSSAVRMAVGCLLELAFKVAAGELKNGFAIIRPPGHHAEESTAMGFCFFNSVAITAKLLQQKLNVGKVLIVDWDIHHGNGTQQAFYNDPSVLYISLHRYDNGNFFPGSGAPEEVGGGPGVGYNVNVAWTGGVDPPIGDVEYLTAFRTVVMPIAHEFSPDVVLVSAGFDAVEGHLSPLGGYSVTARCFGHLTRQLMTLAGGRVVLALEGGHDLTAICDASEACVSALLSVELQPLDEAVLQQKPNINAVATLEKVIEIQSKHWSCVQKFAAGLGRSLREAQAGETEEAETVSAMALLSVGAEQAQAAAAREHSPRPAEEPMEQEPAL

Histone deacetylase 11 = Histone deacetylase 11 (Homo sapiens, UniProt Q96DB2); test: Inhibition of C-terminal His tagged human recombinant HDAC11 (1 to 347 residues) expressed in Baculovirus infected insect cells in presence of ATP; procedure, shortened: as §1
Sequence of Histone deacetylase 11 (Q96DB2 whole entry, the tested form may be a part): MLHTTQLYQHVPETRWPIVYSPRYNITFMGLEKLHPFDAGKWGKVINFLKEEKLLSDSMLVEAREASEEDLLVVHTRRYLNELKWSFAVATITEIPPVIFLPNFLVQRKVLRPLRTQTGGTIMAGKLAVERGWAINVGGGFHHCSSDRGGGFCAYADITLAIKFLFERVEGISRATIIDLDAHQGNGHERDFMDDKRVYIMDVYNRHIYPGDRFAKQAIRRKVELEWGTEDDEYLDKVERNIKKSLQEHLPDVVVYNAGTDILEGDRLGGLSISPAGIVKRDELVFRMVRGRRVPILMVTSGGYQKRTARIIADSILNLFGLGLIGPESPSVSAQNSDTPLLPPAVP

HCT-116 = test: Antiproliferative activity against human HCT116 cells after 72 hrs by MTT assay; format: functional, cell-based; conditions: HCT-116, 72 h
cells = format: functional, cell-based; conditions: Homo sapiens, XG6, 48 h
MOLM-14 = test: cells; format: functional, cell-based; conditions: Homo sapiens, MOLM-14, 48 h
[10] = Terminal half life in Wistar rat at 1 mg/kg, iv by LC-MS/MS analysis; format: ADME, organism-based; conditions: in vivo, read-out: beta t1/2 (converted)
Procedure, shortened: (§2)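 Wistar rats given a single 1 mg/kg iv dose. Plasma concentration–time profiles were plotted as mean ± SEM and sampled through 24 h postdose. Values were taken from the iv profile.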

[11] = Volume of distribution at steady state in Wistar rat at 1 mg/kg, iv by LC-MS/MS analysis; format: ADME, organism-based; conditions: in vivo, read-out: Vdss; procedure, shortened: as §2
[12] = Terminal half life in Wistar rat at 5 mg/kg, po administered via gavage by LC-MS/MS analysis; format: ADME, organism-based; conditions: in vivo, read-out: beta t1/2 (converted)
Procedure, shortened: (§3)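 Wistar rats given a single 5 mg/kg oral dose. Plasma concentration–time profiles were plotted as mean ± SEM and sampled through 24 h postdose.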

[13] = Tmax in Wistar rat at 5 mg/kg, po administered via gavage by LC-MS/MS analysis; format: ADME, organism-based; conditions: in vivo; procedure, shortened: as §3
[14] = Cmax in Wistar rat at 5 mg/kg, po administered via gavage by LC-MS/MS analysis; format: ADME, organism-based; design: dose 5 mg/kg, route oral; conditions: in vivo; procedure, shortened: as §3
[15] = Oral bioavailability in Wistar rat at 5 mg/kg administered via gavage by LC-MS/MS analysis; format: ADME, organism-based; conditions: in vivo; procedure, shortened: as §3
KMS-12-BM = test: Induction of apoptosis in human KMS-12-BM cells assessed as increase in cleaved PARP level at 1 to 6 uM after 24 hrs by immunoblotting analysis; format: functional, cell-based
Procedure, shortened: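 KMS-12-BM and MOLM-14 cells were treated for 24 h and then lysed. Cleaved PARP was detected by immunoblotting.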

- half-life [1]: > 200 min
- solubility thermodynamic at 24 h [3]: > 73 µg/mL
- IC50 (Histone deacetylase 8): 469 nM
- IC50 (TAMH): 4630 nM
- Kd [4]: 5000 nM
- inhibition [5]: 27%
- Activity [6]: 0%
- Activity [7]: 7.5%
- Activity [8]: 18%
- Activity [9]: 29%
- IC50 (Histone deacetylase 2): 5.8 nM
- IC50 (Histone deacetylase 5): 10500 nM
- IC50 (Histone deacetylase 11): 31 nM
- IC50 (HCT-116): 2320 nM
- IC50 (cells): 2010 nM
- IC50 (MOLM-14): 740 nM
- half-life [10]: 21 min
- Vd [11]: 1.49 L/kg
- half-life [12]: 34.8 min
- Tmax [13]: 4.98 min
- Cmax [14]: 15.9 ng/mL
- bioavailability [15]: 1.4%
Compound: O=C(CCCCCCn1cc(-c2ncnc3[nH]ccc23)cn1)NO
- viability at 24 h, 100 µM [2]: 56%
- Activity (KMS-12-BM): Dose-dependent effect
